The species entered for data set [1] is Oryctolagus cuniculus. The experiment in a line: The compound was tested in vitro for prokinetic activity as smooth muscle contractility in isolated rabbit duodenum. The format is functional, Muscle tissue.
Data set [2] in a line: Activity relative to erythromycin A.
The nature of data set [3]: Oral bioavailability in dog. The format is ADME, organism-based, Canis lupus familiaris. Particulars: in vivo. An outline of the steps:
(§1)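 Groups of fasted male/female beagle dogs received the lactobionate salt as a 2 mg/mL solution, at 0.5 mg/kg iv or 1 mg/kg po. Blood was sampled at set times over 12 h. Parent drug was extracted from alkalized plasma with EtOAc:hexane (1:1) and measured by reverse-phase HPLC (pH 6.9 phosphate mobile phase) with oxidative electrochemical detection. The assay was linear over 0-500 ng/mL, with LOQ ~7 ng/mL.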

The nature of data set [4]: Half life period after oral administration in the dog. The format is ADME, organism-based, Canis lupus familiaris. Particulars: in vivo. An outline of the steps:
as §1

As for `CC[C@H]1OC(=O)[C@H](C)[C@@H](O[C@H]2C[C@@](C)(OC)C[C@H](C)O2)[C@H](C)[C@@H](O[C@@H]2O[C@H](C)C[C@H](N(C)C)[C@H]2O)[C@@]2(C)CC(C)=C(O2)[C@H](C)[C@@H](O)[C@H]1C`, in data set [1], the pED50 is given as 11.26. In data set [2], this compound came in with a Relative activity of 5.41.

Take `CC[C@H]1OC(=O)[C@H](C)[C@@H](O[C@H]2C[C@@](C)(OC)C[C@H](C)O2)[C@H](C)[C@@H](O[C@@H]2O[C@H](C)C[C@H](NC)[C@H]2O)[C@@]2(C)CC(C)=C(O2)[C@H](C)[C@@H](O)[C@]1(C)O`: the pED50 in data set [1] stood at 9.74. Moreover, in data set [2], the Relative activity amounted to 3.89.

In data set [1], `CC[C@H]1OC(=O)[C@H](C)[C@@H](O[C@H]2C[C@@](C)(OC)[C@@H](O)[C@H](C)O2)[C@H](C)[C@@H](O[C@@H]2O[C@H](C)C[C@H](NC)[C@H]2O)[C@@]2(C)CC(C)=C(O2)[C@H](C)[C@@H](O)[C@]1(C)O` returned a pED50 of 7.1. For the same compound, the Relative activity in data set [2] was 1.3.

In data set [3], `CC[C@H]1OC(=O)[C@H](C)[C@@H](O[C@H]2C[C@@](C)(OC)[C@@H](O)[C@H](C)O2)[C@H](C)[C@@H](O[C@@H]2O[C@H](C)C[C@H](N(C)CC)[C@H]2O)[C@@]2(C)CC(C)=C(O2)[C@H](C)[C@@H](O)[C@]1(C)O` yielded a bioavailability of 1.4%. Moreover, in data set [4], the half-life is 2.4 h. The pED50 in data set [1] was 8.45. Besides, in data set [2], the Relative activity was 2.6.

In data set [1], `CC[C@H]1OC(=O)[C@H](C)[C@@H](O[C@H]2C[C@@](C)(OC)[C@@H](O)[C@H](C)O2)[C@H](C)[C@@H](O[C@@H]2O[C@H](C)C[C@H](N(C)C)[C@H]2O)[C@](C)(O)C[C@@H](C)C(=O)[C@H](C)[C@@H](O)[C@]1(C)O` [ERYTHROMYCIN] came in with a pED50 of 5.85.

`CC[C@H]1OC(=O)[C@H](C)[C@@H](O[C@H]2C[C@@](C)(OC)C[C@H](C)O2)[C@H](C)[C@@H](O[C@@H]2O[C@H](C)C[C@H](NC)[C@H]2O)[C@@]2(C)CC(C)=C(O2)[C@H](C)[C@@H](O)[C@H]1C` yielded a bioavailability in data set [3] of 23.8%. Moreover, in data set [4], the half-life was 2 h. In data set [1], this compound gave a pED50 greater than 12. This compound displayed a Relative activity in data set [2] greater than 6.15.

Take `CC[C@H]1OC(=O)[C@H](C)[C@@H](O[C@H]2C[C@@](C)(OC)C[C@H](C)O2)[C@H](C)[C@@H](O[C@@H]2O[C@H](C)C[C@H](N(C)C)[C@H]2O)[C@@]2(C)CC(C)=C(O2)[C@H](C)[C@@H](O)[C@]1(C)O`: the pED50 in data set [1] is on record as 8.41. In data set [2], this compound came in with a Relative activity of 2.56.

`CC[C@H]1OC(=O)[C@H](C)[C@@H](O[C@H]2C[C@@](C)(OC)[C@@H](O)[C@H](C)O2)[C@H](C)[C@@H](O[C@@H]2O[C@H](C)C[C@H](N(C)C)[C@H]2O)[C@@]2(C)CC(C)=C(O2)[C@H](C)[C@@H](O)[C@H]1C` registered a pED50 in data set [1] of 8.68. The same compound returned a Relative activity in data set [2] of 2.83.

In data set [3], `CC[C@H]1OC(=O)[C@H](C)[C@@H](O[C@H]2C[C@@](C)(OC)C[C@H](C)O2)[C@H](C)[C@@H](O[C@@H]2O[C@H](C)C[C@H](N(C)CC)[C@H]2O)[C@@]2(C)CC(C)=C(O2)[C@H](C)[C@@H](O)[C@]1(C)O` registered a bioavailability of 2.7%. The compound also had a half-life in data set [4] of 2.6 h. Moreover, the pED50 in data set [1] is 11.15. Also, the Relative activity in data set [2] came out at 5.3.

In data set [1], `CC[C@H]1OC(=O)[C@H](C)[C@@H](O[C@H]2C[C@@](C)(OC)[C@@H](O)[C@H](C)O2)[C@H](C)[C@@H](O[C@@H]2O[C@H](C)C[C@H](N(C)C)[C@H]2O)[C@@]2(C)CC(C)=C(O2)[C@H](C)[C@@H](O)[C@]1(C)O` displayed a pED50 of 8.4. Also, in data set [2], the Relative activity came to 2.55.

In the case of `CC[C@H]1OC(=O)[C@H](C)[C@@H](O[C@H]2C[C@@](C)(OC)C[C@H](C)O2)[C@H](C)[C@@H](O[C@@H]2O[C@H](C)C[C@H](N(C)CC)[C@H]2O)[C@@]2(C)CC(C)=C(O2)[C@H](C)[C@@H](O)[C@H]1C` [ALEMCINAL], the bioavailability in data set [3] is 39%. This compound also showed a half-life in data set [4] of 5.5 h. In addition, in data set [1], the pED50 is reported as greater than 12. The compound further showed a Relative activity in data set [2] greater than 6.15.

Broadly, the bioavailability is dose-corrected exposure relative to a reference, in per cent. Broadly, the half-life is the time needed for the level to fall by half in the phase considered. A higher half-life goes with slow decline.
